≈ marks a conversion by molar mass, not a printed value.
The compounds below were run on Proteus mirabilis (assay: Antibacterial activity against Proteus mirabilis after 18 to 22 hrs by broth microdilution method). Conditions: not given.
Format: functional
Outline: (§1)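 Broth microdilution per NCCLS in Mueller-Hinton II broth; isolates subcultured for purity. Compounds dissolved in DMSO, serial dilutions 256 to 0.5 µg/mL; inoculum 10^5/mL. Controls: organism without compound, medium only. Incubation 18 to 22 h at 35 °C. MIC is the lowest concentration giving complete growth inhibition, read by unaided eye.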
For `CC1CCCC/C1=N\N=C1/SCC(=O)N1Cc1ccc([N+](=O)[O-])cc1` (stereo unspecified), the MIC was > 256 µg/mL. With `CC1CCC(=N/N=C2\SCC(=O)N2CN2C(=O)c3ccccc3C2=O)CC1` (stereo unspecified) the MIC was > 256 µg/mL. For `C/C(=N\N=C1/SCC(=O)N1Cc1ccc([N+](=O)[O-])cc1)c1ccco1`, the MIC was > 256 µg/mL. In the case of `C/C(=N\N=C1/SCC(=O)N1Cc1cccc2ccccc12)c1ccco1`, the MIC is reported as > 256 µg/mL.

These compounds were tested on Staphylococcus aureus (assay: Antibacterial activity against Staphylococcus aureus after 18 to 22 hrs by broth microdilution method). Conditions: not given.
Format: functional
Outline: as §1
With `CC1CCCC/C1=N\N=C1/SCC(=O)N1Cc1ccc([N+](=O)[O-])cc1` (stereo unspecified) the MIC was > 256 µg/mL. For `CC1CCC(=N/N=C2\SCC(=O)N2CN2C(=O)c3ccccc3C2=O)CC1` (stereo unspecified), the MIC was > 256 µg/mL. With `C/C(=N\N=C1/SCC(=O)N1Cc1ccc([N+](=O)[O-])cc1)c1ccco1` the MIC was > 256 µg/mL. In the case of `C/C(=N\N=C1/SCC(=O)N1Cc1cccc2ccccc12)c1ccco1`, the MIC is reported as > 256 µg/mL.

What follows are compounds tested on Candida albicans (assay: Antifungal activity against Candida albicans clinical isolate after 24 hrs by sabouraud dextrose broth based microdilution method). Conditions: not given.
Format: functional
Outline: (§2)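 Clinical isolates identified by conventional methods and subcultured for purity. Broth microdilution per NCCLS in Sabouraud dextrose broth; compounds dissolved in DMSO and serially diluted; inoculum 10^3/mL. Controls: fungi without compound, medium only. Incubated 24 h at 37 °C. MIC is the lowest concentration with complete growth inhibition by unaided eye. Values are geometric means over isolates per species.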
`CC1CCCC/C1=N\N=C1/SCC(=O)N1Cc1ccc([N+](=O)[O-])cc1` (stereo unspecified) showed an MIC of 16 µg/mL (≈ 44.4 µM). `CC1CCC(=N/N=C2\SCC(=O)N2CN2C(=O)c3ccccc3C2=O)CC1` (stereo unspecified) showed an MIC of 2 µg/mL (≈ 5.2 µM). `C/C(=N\N=C1/SCC(=O)N1Cc1ccc([N+](=O)[O-])cc1)c1ccco1` showed an MIC of 32 µg/mL (≈ 89.3 µM). `C/C(=N\N=C1/SCC(=O)N1Cc1cccc2ccccc12)c1ccco1` was tested, and the MIC was 32 µg/mL (≈ 88 µM).

These compounds were tested on Escherichia coli (assay: Antibacterial activity against Escherichia coli at after 18 to 22 hrs by broth microdilution method). Conditions: not given.
Format: functional
Outline: as §1
With `CC1CCCC/C1=N\N=C1/SCC(=O)N1Cc1ccc([N+](=O)[O-])cc1` (stereo unspecified) the MIC was > 256 µg/mL. For `CC1CCC(=N/N=C2\SCC(=O)N2CN2C(=O)c3ccccc3C2=O)CC1` (stereo unspecified), the MIC was > 256 µg/mL. For `C/C(=N\N=C1/SCC(=O)N1Cc1ccc([N+](=O)[O-])cc1)c1ccco1`, the MIC was > 256 µg/mL. `C/C(=N\N=C1/SCC(=O)N1Cc1cccc2ccccc12)c1ccco1` was tested, and the MIC was > 256 µg/mL.

The compounds below were run on Nakaseomyces glabratus (assay: Antifungal activity against Candida glabrata clinical isolate after 24 hrs by sabouraud dextrose broth based microdilution method). Conditions: not given.
Format: functional
Outline: as §2
With `CC1CCCC/C1=N\N=C1/SCC(=O)N1Cc1ccc([N+](=O)[O-])cc1` (stereo unspecified) the MIC was 32 µg/mL (≈ 88.8 µM). `CC1CCC(=N/N=C2\SCC(=O)N2CN2C(=O)c3ccccc3C2=O)CC1` (stereo unspecified) gave an MIC of 32 µg/mL (≈ 83.2 µM). `C/C(=N\N=C1/SCC(=O)N1Cc1ccc([N+](=O)[O-])cc1)c1ccco1` gave an MIC of 32 µg/mL (≈ 89.3 µM). Work on `C/C(=N\N=C1/SCC(=O)N1Cc1cccc2ccccc12)c1ccco1` yielded an MIC of 32 µg/mL (≈ 88 µM).

Each compound was assayed on Enterococcus faecalis (assay: Antibacterial activity against […] faecalis after 18 to 22 hrs by broth microdilution method). Conditions: not given.
Format: functional
Outline: as §1
`CC1CCCC/C1=N\N=C1/SCC(=O)N1Cc1ccc([N+](=O)[O-])cc1` (stereo unspecified) was tested, and the MIC was > 256 µg/mL. With `CC1CCC(=N/N=C2\SCC(=O)N2CN2C(=O)c3ccccc3C2=O)CC1` (stereo unspecified) the MIC was > 256 µg/mL. `C/C(=N\N=C1/SCC(=O)N1Cc1ccc([N+](=O)[O-])cc1)c1ccco1` was tested, and the MIC was > 256 µg/mL. In the case of `C/C(=N\N=C1/SCC(=O)N1Cc1cccc2ccccc12)c1ccco1`, the MIC is reported as > 256 µg/mL.

Each compound was assayed on Candida parapsilosis (assay: Antifungal activity against Candida parapsilosis clinical isolate after 24 hrs by sabouraud dextrose broth based microdilution method). Conditions: Lodderomyces parapsilosis.
Format: functional
Outline: as §2
`CC1CCCC/C1=N\N=C1/SCC(=O)N1Cc1ccc([N+](=O)[O-])cc1` (stereo unspecified) was tested, and the MIC was 16 µg/mL (≈ 44.4 µM). Work on `CC1CCC(=N/N=C2\SCC(=O)N2CN2C(=O)c3ccccc3C2=O)CC1` (stereo unspecified) yielded an MIC of 8 µg/mL (≈ 20.8 µM). `C/C(=N\N=C1/SCC(=O)N1Cc1ccc([N+](=O)[O-])cc1)c1ccco1` showed an MIC of 8 µg/mL (≈ 22.3 µM). In the case of `C/C(=N\N=C1/SCC(=O)N1Cc1cccc2ccccc12)c1ccco1`, the MIC is reported as 4 µg/mL (≈ 11 µM).

Each compound was assayed on Klebsiella oxytoca (assay: Antibacterial activity against Klebsiella oxytoca after 18 to 22 hrs by broth microdilution method). Conditions: not given.
Format: functional
Outline: as §1
For `CC1CCCC/C1=N\N=C1/SCC(=O)N1Cc1ccc([N+](=O)[O-])cc1` (stereo unspecified), the MIC was > 256 µg/mL. `CC1CCC(=N/N=C2\SCC(=O)N2CN2C(=O)c3ccccc3C2=O)CC1` (stereo unspecified) was tested, and the MIC was > 256 µg/mL. `C/C(=N\N=C1/SCC(=O)N1Cc1ccc([N+](=O)[O-])cc1)c1ccco1` was tested, and the MIC was > 256 µg/mL. With `C/C(=N\N=C1/SCC(=O)N1Cc1cccc2ccccc12)c1ccco1` the MIC was > 256 µg/mL.

What follows are compounds tested on Candida tropicalis (assay: Antifungal activity against Candida tropicalis clinical isolate after 24 hrs by sabouraud dextrose broth based microdilution method). Conditions: not given.
Format: functional
Outline: as §2
`CC1CCCC/C1=N\N=C1/SCC(=O)N1Cc1ccc([N+](=O)[O-])cc1` (stereo unspecified) was tested, and the MIC was 4 µg/mL (≈ 11.1 µM). `CC1CCC(=N/N=C2\SCC(=O)N2CN2C(=O)c3ccccc3C2=O)CC1` (stereo unspecified) gave an MIC of 8 µg/mL (≈ 20.8 µM). Compound `C/C(=N\N=C1/SCC(=O)N1Cc1ccc([N+](=O)[O-])cc1)c1ccco1` has an MIC of 16 µg/mL (≈ 44.6 µM). Work on `C/C(=N\N=C1/SCC(=O)N1Cc1cccc2ccccc12)c1ccco1` yielded an MIC of 128 µg/mL (≈ 352 µM).

Each compound was assayed on Enterobacter sp. (assay: Antibacterial activity against Enterobacter sp. after 18 to 22 hrs by broth microdilution method). Conditions: not given.
Format: functional
Outline: as §1
In the case of `CC1CCCC/C1=N\N=C1/SCC(=O)N1Cc1ccc([N+](=O)[O-])cc1` (stereo unspecified), the MIC is reported as > 256 µg/mL. `CC1CCC(=N/N=C2\SCC(=O)N2CN2C(=O)c3ccccc3C2=O)CC1` (stereo unspecified) was tested, and the MIC was > 256 µg/mL. `C/C(=N\N=C1/SCC(=O)N1Cc1ccc([N+](=O)[O-])cc1)c1ccco1` was tested, and the MIC was > 256 µg/mL. With `C/C(=N\N=C1/SCC(=O)N1Cc1cccc2ccccc12)c1ccco1` the MIC was > 256 µg/mL.

The compounds below were run on Pichia kudriavzevii (assay: Antifungal activity against Candida krusei clinical isolate after 24 hrs by sabouraud dextrose broth based microdilution method). Conditions: not given.
Format: functional
Outline: as §2
`CC1CCCC/C1=N\N=C1/SCC(=O)N1Cc1ccc([N+](=O)[O-])cc1` (stereo unspecified) gave an MIC of 2 µg/mL (≈ 5.55 µM). `CC1CCC(=N/N=C2\SCC(=O)N2CN2C(=O)c3ccccc3C2=O)CC1` (stereo unspecified) was tested, and the MIC was 8 µg/mL (≈ 20.8 µM). Compound `C/C(=N\N=C1/SCC(=O)N1Cc1ccc([N+](=O)[O-])cc1)c1ccco1` has an MIC of 4 µg/mL (≈ 11.2 µM). Compound `C/C(=N\N=C1/SCC(=O)N1Cc1cccc2ccccc12)c1ccco1` has an MIC of 4 µg/mL (≈ 11 µM).

Each compound was assayed on Staphylococcus haemolyticus (assay: Antibacterial activity against Staphylococcus haemolyticus after 18 to 22 hrs by broth microdilution method). Conditions: not given.
Format: functional
Outline: as §1
`CC1CCCC/C1=N\N=C1/SCC(=O)N1Cc1ccc([N+](=O)[O-])cc1` (stereo unspecified) was tested, and the MIC was > 256 µg/mL. For `CC1CCC(=N/N=C2\SCC(=O)N2CN2C(=O)c3ccccc3C2=O)CC1` (stereo unspecified), the MIC was > 256 µg/mL. For `C/C(=N\N=C1/SCC(=O)N1Cc1ccc([N+](=O)[O-])cc1)c1ccco1`, the MIC was > 256 µg/mL. For `C/C(=N\N=C1/SCC(=O)N1Cc1cccc2ccccc12)c1ccco1`, the MIC was > 256 µg/mL.

The compounds below were run on Staphylococcus warneri (assay: Antibacterial activity against Staphylococcus warneri after 18 to 22 hrs by broth microdilution method). Conditions: not given.
Format: functional
Outline: as §1
For `CC1CCCC/C1=N\N=C1/SCC(=O)N1Cc1ccc([N+](=O)[O-])cc1` (stereo unspecified), the MIC was > 256 µg/mL. `CC1CCC(=N/N=C2\SCC(=O)N2CN2C(=O)c3ccccc3C2=O)CC1` (stereo unspecified) was tested, and the MIC was > 256 µg/mL. With `C/C(=N\N=C1/SCC(=O)N1Cc1ccc([N+](=O)[O-])cc1)c1ccco1` the MIC was > 256 µg/mL. `C/C(=N\N=C1/SCC(=O)N1Cc1cccc2ccccc12)c1ccco1` was tested, and the MIC was > 256 µg/mL.

The compounds below were run on [Candida] sake (assay: Antifungal activity against Candida sake clinical isolate after 24 hrs by sabouraud dextrose broth based microdilution method). Conditions: Fermentozyma sake.
Format: functional
Outline: as §2
Work on `CC1CCCC/C1=N\N=C1/SCC(=O)N1Cc1ccc([N+](=O)[O-])cc1` (stereo unspecified) yielded an MIC of 4 µg/mL (≈ 11.1 µM). For `CC1CCC(=N/N=C2\SCC(=O)N2CN2C(=O)c3ccccc3C2=O)CC1` (stereo unspecified), the MIC was 4 µg/mL (≈ 10.4 µM). In the case of `C/C(=N\N=C1/SCC(=O)N1Cc1ccc([N+](=O)[O-])cc1)c1ccco1`, the MIC is reported as 8 µg/mL (≈ 22.3 µM). In the case of `C/C(=N\N=C1/SCC(=O)N1Cc1cccc2ccccc12)c1ccco1`, the MIC is reported as 4 µg/mL (≈ 11 µM).
